IDH1 mut inh = inhibitors of IDH1 R132H reductase, primary screen, biochemical, plate reader, single point | Isocitrate dehydrogenase [NADP] cytoplasmic (Homo sapiens), O75874 | diaphorase/resazurin fluorescence, 60 min | inhibition, % at 10 µM | 0.18% of 70,000 active | AID 624101, 2012; in the data active = inhibition above about 34%; inconclusive = no clear call, values can overlap the other calls; inactive = below about 11%;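 also: 0% = DMSO and 100% = no enzyme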
KDM4C inh = inhibitors of GASC-1 (KDM4C) histone demethylase, primary screen, biochemical, single concentration HTS | GST-KDM4C 2-372, H3K9me3 peptide, LANCE TR-FRET | inhibition, % at 12.5 µM | 0.15% of 96,000 active | AID 720574, 2013;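 active = mean replicate inhibition above about 25%, with at least 55% of replicates also reaching it, limit read from the data, passing the limit was not always enough; inconclusive = only one of those two conditions met; inactive = neither condition met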
Target sequence (Q9H3R0 2-372 limits assumed): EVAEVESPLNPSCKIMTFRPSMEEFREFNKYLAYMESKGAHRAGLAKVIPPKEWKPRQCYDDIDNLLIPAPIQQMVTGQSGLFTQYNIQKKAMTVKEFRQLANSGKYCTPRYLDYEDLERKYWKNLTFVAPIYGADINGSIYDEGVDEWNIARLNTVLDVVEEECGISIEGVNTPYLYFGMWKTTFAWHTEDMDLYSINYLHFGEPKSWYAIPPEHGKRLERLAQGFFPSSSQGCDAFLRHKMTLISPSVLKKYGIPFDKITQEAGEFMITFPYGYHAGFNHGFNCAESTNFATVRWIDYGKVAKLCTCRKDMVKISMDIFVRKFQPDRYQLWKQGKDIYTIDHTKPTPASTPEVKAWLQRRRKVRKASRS
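Material: GST-tagged GASC-1 (JMJD2C) catalytic fragment, aa 2-372. Input: enzyme final amount 10 nM. Medium: HEPES buffer, pH 7.5, plus ascorbate. Reagent: H3K9me3 peptide substrate, Fe(II), 2-oxoglutarate. Doses: single dose. Times: reaction 30 min RT, detection step 1 h RT. Measured by: LANCE TR-FRET. Evaluation: Fall in 671/618 emission ratio as inhibition.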
T cruzi growth-1 = T. cruzi intracellular proliferation inhibitors, primary screen, cell-based, beta-gal Tulahuen parasites, NIH3T3 host, luminescence; T. cruzi beta-gal in NIH3T3, GalScreen luminescence, 90 h; inhibition, % at 8.34 µM; 5.9% of 77,000 active;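 active = mean inhibition above about 93%, with at least 55% of replicates each passing it, limit read from the data, passing the limit was not always enough; inconclusive = only one of those two conditions holds; inactive = neither condition holds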
Pf Dd2 inh = P. falciparum Dd2 growth inhibitors, primary screen, SYBR Green fluorescence, single dose replicates | AID 1159554, 2015 | activity change, % at 10 µM | 72 h; stronger effect = lower value | 2.3% of 94,000 active; in the data active = activity change below about -80%; inconclusive = no clear call, values can overlap the other calls
T cruzi growth-2 = T. cruzi intracellular proliferation inhibitors, confirmation, cell-based, NIH3T3 host, beta-gal parasite, luminescence, cherry-pick. shares compounds with T cruzi growth-1. T. cruzi beta-gal in NIH3T3, GalScreen luminescence, 90 h. inhibition, % at 8.35 µM. 72% of 5,600 active;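 active = mean replicate inhibition above about 95% and at least 55% of replicates individually reaching it, limit read from the data; inconclusive = only one of the two criteria is met; inactive = neither criterion is met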
T cruzi growth-3 = inhibitors of intracellular T. cruzi replication, confirmation, NIH3T3 host cells, beta-gal parasites, cherry-pick, set 2 | shares compounds with T cruzi growth-1 | T. cruzi beta-gal in NIH3T3, GalScreen luminescence, 90 h | inhibition, % at 2.09 µM | 21% of 5,600 active | AID 651740, 2012;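 active = mean inhibition above about 95%, with at least 55% of replicates also reaching it, limit read from the data; inconclusive = meets just one of the two conditions; inactive = meets neither condition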;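 also: plate controls were neutral control median for no effect and positive control median for full effect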
3T3 cytotox = cytotoxicity in mouse NIH/3T3 fibroblasts, confirmation, cytotoxicity control for T. cruzi proliferation inhibitor project, cell-based, cherry-pick, single point. shares compounds with T cruzi growth-1. NIH/3T3 viability, CellTiter-Glo ATP luminescence, 90 h. cytotoxicity (signal decrease), % at 8.35 µM. 14% of 5,600 active. AID 651742, 2012;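 active = mean signal decrease across replicates above about 35% based on untreated-well scatter, with enough replicates individually passing, limit read from the data; inconclusive = no rule stated though some were filed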;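 also: 0% = median of neutral control wells and 100% = median of positive control wells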
NIH3T3 tox 2 = NIH/3T3 fibroblast cytotoxicity, confirmation, cytotoxicity control, cell-based, cherry-pick, single point, set 2; shares compounds with T cruzi growth-1; NIH/3T3 viability, CellTiter-Glo ATP luminescence, 90 h; inhibition, % at 24.9 µM; 56% of 5,600 active; AID 651744, 2012;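 active = mean loss of cell viability signal at or above a set limit, and enough replicates individually reaching it; inconclusive = meets only the mean limit or only the replicate share; inactive = meets neither condition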;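 also: 0% = median of neutral control wells and 100% = median of positive control wells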
Starred values were filed as active, the others as inactive; u = inconclusive; x = no result given; + = active, no number. Rows were chosen to be rich in hits. Some 5.8% of all compounds tested hit in one or more screens of this group.

SMILES | IDH1 mut inh | KDM4C inh | T cruzi growth-1 | Pf Dd2 inh | T cruzi growth-2 | T cruzi growth-3 | 3T3 cytotox | NIH3T3 tox 2
Cc1ccc(S(=O)(=O)Nc2ccc3c(c2)CC(=O)N([C@@H](C)CO)C[C@H](C)[C@@H](CN(C)Cc2ccc(C(=O)O)cc2)O3)cc1 | -7 | -2 | -11 | 27 | x | x | x | x
CCCN1C[C@@H](C)[C@H](OC)CN(C)C(=O)c2ccc(NC(=O)Nc3cccc(F)c3)cc2OC[C@@H]1C | 1 | 0 | -18 | -34 | x | x | x | x
COc1ccccc1-c1cnc2c(c1)C(=O)N([C@@H](C)CO)C[C@@H](C)[C@@H](CN(C)Cc1cccc(F)c1)O2 | 0 | 1 | u | -10 | 82 | 43 | 24 | 52*
C[C@@H]1CN([C@@H](C)CO)C(=O)c2cccc(NC(=O)Nc3ccc4c(c3)OCO4)c2O[C@@H]1CN(C)Cc1ccncc1 | x | 0 | 2 | 3 | x | x | x | x
C[C@@H]1CCCCO[C@H](CN(C)C(=O)Nc2ccc(C(F)(F)F)cc2)[C@@H](C)CN([C@H](C)CO)C(=O)c2cc(NS(=O)(=O)c3ccc(F)cc3)ccc2O1 | 4 | 0 | 100* | -32 | 109* | 49 | -11 | -11
C[C@@H]1CCCCO[C@@H](CN(C)S(=O)(=O)c2cn(C)cn2)[C@H](C)CN([C@H](C)CO)C(=O)c2cc(NC(=O)Nc3cccc4ccccc34)ccc2O1 | x | -3 | 63 | -52 | x | x | x | x
C[C@H]1CN([C@@H](C)CO)C(=O)c2cc(C#CCc3ccccc3)cnc2O[C@@H]1CN(C)C(=O)C1CCCCC1 | x | 1 | u | -83* | 96* | 55 | -10 | 97*
COc1ccc(OC(=O)N(C)C[C@@H]2OCc3cn(nn3)CCCC(=O)N([C@H](C)CO)C[C@@H]2C)cc1 | 0 | -1 | 113* | 15 | 42 | -17 | 5 | 4
CN1c2ccc(Br)cc2[C@@H]2[C@@H](CCN2S(=O)(=O)c2cccc(F)c2)[C@@H]1CO | x | 0 | u | 14 | 92 | 53 | 48* | 41*
C[C@@H]1CN([C@H](C)CO)C(=O)c2cc(NC(=O)CCCN(C)C)ccc2O[C@H]1CN(C)C(=O)Nc1ccc2c(c1)OCO2 | x | 3 | -14 | 7 | x | x | x | x
COc1ccccc1-c1ccc2c(c1)O[C@H](CN(C)S(=O)(=O)c1ccc(F)cc1)[C@@H](C)CN([C@@H](C)CO)S2(=O)=O | 0 | 0 | 103* | -68 | 101* | 59 | 24 | 48*
COC(=O)[C@@H]1[C@@H](CO)[C@@H]2Cn3c(ccc(-c4ccccc4OC)c3=O)[C@@H]2N1CC1CCCC1 | x | 5 | + | x | 38 | 13 | -1 | 33*
COc1ccc2c3c(n(C)c2c1)[C@H](CO)N(Cc1cc(F)ccc1F)CC31CCN(C(C)=O)CC1 | x | 0 | x | -64 | x | x | x | x
COCC(=O)N1[C@H](CO)[C@@H]2c3ccccc3N(C(=O)c3ccccc3F)C[C@@H]21 | x | 0 | -3 | -7 | x | x | x | x
O=C(Nc1ccc(C(F)(F)F)cc1)Nc1ccc2c(c1)[C@@H]1C[C@H](CC(=O)N3CCc4ccccc4C3)O[C@H](CO)[C@@H]1O2 | 0 | 1 | 119* | -56 | 92 | 122* | 8 | -9
COc1ccc(S(=O)(=O)N2CC3(CN(C(=O)CN(C)C)[C@@H](CO)c4c3c3ccc(OC)cc3n4C)C2)cc1 | x | 0 | x | -67 | x | x | x | x
C[C@@H]1CN([C@H](C)CO)S(=O)(=O)c2ccc(C#Cc3ccccc3)cc2O[C@@H]1CN(C)C(=O)Nc1ccccc1 | -1 | -2 | 44 | -6 | x | x | x | x
C[C@@H]1CN([C@@H](C)CO)S(=O)(=O)c2ccc(C#CCN(C)C)cc2O[C@H]1CN(C)C(=O)CC1CC1 | -1 | 0 | u | -26 | 97* | 85 | -5 | 9
C[C@@H]1CN([C@@H](C)CO)C(=O)c2cc(C3=CCCC3)cnc2O[C@@H]1CN(C)C(=O)Nc1ccc(C(F)(F)F)cc1 | 0 | -2 | u | -30 | 108* | 88 | u | 104*
CN(C)CC(=O)N1[C@@H]2c3ccc(-c4ccccc4)c(=O)n3C[C@@H]2[C@@H](CO)[C@@H]1C(=O)NC1CCC1 | x | 0 | + | x | -4 | 25 | 2 | -6
Cc1cccc(-c2ccc([C@@H]3[C@@H](CO)N4CCCCN(C(=O)c5ccncc5)C[C@@H]34)cc2)c1 | x | -1 | 58 | 13 | x | x | x | x
OC[C@H]1[C@@H](c2ccc(C#Cc3cccnc3)cc2)[C@H]2CN(Cc3ccccc3F)CCCCN21 | x | 2 | u | -58 | 106* | 92 | 15 | 74*
CO[C@@H](CN(C)C(=O)Nc1ccc(C(F)(F)F)cc1)[C@@H](C)CN(Cc1ccccc1Cl)[C@@H](C)CO | -1 | 0 | 72 | -51 | x | x | x | x
COc1cccc(-c2ccc([C@H]3[C@H]4CN(C(=O)NC(C)C)CCCCN4[C@H]3CO)cc2)c1 | x | 0 | 91 | 17 | x | x | x | x
C[C@@H]1CN([C@H](C)CO)S(=O)(=O)c2ccc(-c3ccccc3)cc2O[C@H]1CN(C)Cc1cccnc1 | x | -2 | 92* | -63 | 87 | 89 | 59* | 101*
Cc1ccc(S(=O)(=O)Nc2ccc3c(c2)C(=O)N([C@H](C)CO)C[C@@H](C)[C@H](CN(C)C(=O)Nc2ccc(C(F)(F)F)cc2)OCCCC[C@@H](C)O3)cc1 | -2 | -1 | 77 | -31 | x | x | x | x
C[C@H](CO)N1C[C@H](C)[C@H](CN(C)C(=O)Nc2ccc(F)cc2)OCCCC[C@H](C)Oc2ccc(NC(=O)Cc3ccccc3)cc2C1=O | x | -1 | 104* | 4 | 101* | 40 | -21 | 6
COc1ccc(CN(C)C[C@@H]2OCCCC[C@@H](C)Oc3ccc(NC(=O)c4ccccc4)cc3C(=O)N([C@H](C)CO)C[C@H]2C)cc1 | x | -2 | 107* | -56 | 91 | 80 | 4 | 81*
C[C@H]1CN([C@@H](C)CO)C(=O)Cc2cc(NC(=O)Nc3ccc(C(F)(F)F)cc3)ccc2O[C@H]1CN(C)Cc1ccc(C(=O)Nc2ccccc2N)cc1 | x | 9 | 80 | -35 | x | x | x | x
C[C@H]1CN([C@@H](C)CO)C(=O)Cc2cc(NC(=O)Nc3ccc(C(F)(F)F)cc3)ccc2O[C@@H]1CN(C)C(=O)Nc1ccc(F)cc1 | 3 | 1 | 4 | -74 | x | x | x | x

Screening results (PubChem BioAssay)
